≈ marks a conversion by molar mass, not a printed value.
Key:
[1] = target: Methionine aminopeptidase 2 (Homo sapiens, UniProt P50579); assay: Inhibition of methionine aminopeptidase 2
KB = assay: Cytotoxicity against human KB cells; format: functional, cell-based
Mus musculus [2] = assay: Toxicity in human HCT116 xenografted SCID mouse assessed as increase in body weight at 25 mg/kg/day, iv administered as bolus dose from 3 days after tumor implantation for 5 days measured after 30 days; format: organism-based; parameters: route intravenous; conditions: in vivo, 720 h
How it was run: (§1)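 SCID mice implanted with HCT-116 tumour cells, dosed iv as a bolus daily for 5 days starting 3 days after inoculation and followed to day 30. Tumour response read as %T/C against untreated controls; body weights tracked over the 30 days and compared with untreated controls.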

MDA-MB-435 = assay: Cytotoxicity against human MDA-MB-435 cells; format: functional, cell-based; conditions: for CC50: read-out: LC50 (the source's name)
Mus musculus [3] = assay: Toxicity in human HCT116 xenografted SCID mouse assessed as increase in body weight at 12.3 mg/kg/day, iv administered as bolus dose from 3 days after tumor implantation for 5 days measured after 30 days; format: organism-based; parameters: route intravenous; conditions: in vivo, 720 h; how it was run: as §1
HCT-116 [4] = assay: Cytotoxicity against human HCT116 xenografted in SCID mouse at 25 mg/kg/day, iv administered as bolus dose from 3 days after tumor implantation for 5 days measured on day 11 relative to control; format: functional; how it was run: as §1
HCT-116 [5] = assay: Cytotoxicity against human HCT116 xenografted in SCID mouse at 12.3 mg/kg/day, iv administered as bolus dose from 3 days after tumor implantation for 5 days measured on day 9 relative to control; format: functional; how it was run: as §1
[6] = target: Methionine aminopeptidase 1 (Homo sapiens, UniProt P53582); assay: Inhibition of methionine aminopeptidase 1
MCF7 = assay: Growth inhibition of human MCF7 cells; format: functional
HCT-116 [7] = assay: Anticancer activity against human HCT116 xenografted in SCID mouse at 31 ug/mouse dosed as bolus dose after 23 days relative to control; format: functional
How it was run: (§2)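 Bolus injection into SCID mice bearing HCT-116 tumours at 125, 62 or 31 μg/mouse; tumour growth read as %T/C against controls at 23 days.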

[8] = Toxicity in SCID mouse assessed as maximum tolerated dose; format: organism-based; conditions: in vivo
HCT-116 [9] = assay: Cytotoxicity against human HCT116 cells assessed as cell kill at >=20 pg/mL after 168 hrs by clonogenic assay; format: functional
How it was run: (§3)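 Clonogenic dose-response on HCT-116 cells with exposures of 2, 24 and 168 h; the value is the concentration giving 90% cell kill at each exposure time.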

PC-3 = assay: Cytotoxicity against human PC3 cells; format: functional, cell-based
HCT-116 [10] = assay: Cytotoxicity against human HCT116 cells assessed as cell kill at >=3 ng/mL after 2 hrs by clonogenic assay; format: functional; how it was run: as §3
HCT-116 [11] = assay: Anticancer activity against human HCT116 xenografted in SCID mouse at 62 ug/mouse dosed as bolus dose after 23 days relative to control; format: functional; how it was run: as §2
Mus musculus [12] = assay: Toxicity in human HCT116 xenografted SCID mouse at 125 ug/mouse dosed as bolus dose after 23 days; format: organism-based; conditions: in vivo, 552 h; how it was run: as §2
HCT-116 [13] = assay: Cytotoxicity against human HCT116 cells assessed as cell kill at >=2 ng/mL after 24 hrs by clonogenic assay; format: functional; how it was run: as §3
HCT-116 [14] = assay: Cytotoxicity against human HCT116 cells; format: functional, cell-based
How it was run: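 HCT-116 cells in liquid culture; IC50 from two determinations, reported as their median.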

HCT-116 [15] = assay: Cytotoxicity against human HCT116 cells after 24 hrs by clonogenic assay; format: functional; how it was run: as §3
HCT-116 [16] = assay: Cytotoxicity against human HCT116 cells after 2 hrs by clonogenic assay; format: functional; how it was run: as §3

Methionine aminopeptidase 2, sequence (P50579 whole entry): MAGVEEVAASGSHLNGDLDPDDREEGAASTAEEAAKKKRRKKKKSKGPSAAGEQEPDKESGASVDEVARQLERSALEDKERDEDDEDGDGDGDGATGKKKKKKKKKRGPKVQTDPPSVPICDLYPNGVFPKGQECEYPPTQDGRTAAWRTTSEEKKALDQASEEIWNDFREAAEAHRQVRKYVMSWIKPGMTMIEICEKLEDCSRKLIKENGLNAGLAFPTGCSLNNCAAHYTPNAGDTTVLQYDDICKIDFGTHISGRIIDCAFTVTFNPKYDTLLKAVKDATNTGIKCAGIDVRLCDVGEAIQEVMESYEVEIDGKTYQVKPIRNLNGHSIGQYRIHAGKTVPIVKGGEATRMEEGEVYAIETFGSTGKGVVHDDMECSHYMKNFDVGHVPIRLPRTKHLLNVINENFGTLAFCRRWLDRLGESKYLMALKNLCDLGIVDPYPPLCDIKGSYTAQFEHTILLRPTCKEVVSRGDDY

CC(C)(C)OC(=O)Nc1cccnc1C(=O)Nc1nccs1
IC50 [1]: > 300000 nM

CCC(C)CCCCCCCCCCC(=O)O[C@H]1CC[C@H](NC(=O)[C@H](OC)[C@H](O)[C@@H](O)[C@H](O)/C=C/C(C)C)C(=O)N(C)C1 (some centres not stated) [BENGAMIDE O]
IC50 [1]: > 50000 nM

C=C1C[C@H](C)C[C@@H]2CC=C[C@@H](C/C=C\C(=O)O[C@H]([C@@H](O)/C=C/[C@@H]3CC(C)=CCO3)C[C@@H]3O[C@H]3[C@@H](O)C1)O2 [FIJIANOLIDE B]
IC50 (KB): 29 nM
Activity (Mus musculus [2]): Non-toxic
IC50 (MDA-MB-435): 2 nM
CC50 (MDA-MB-435): 7 nM
Activity (Mus musculus [3]): Non-toxic
T/C (HCT-116 [4]): 11%
T/C (HCT-116 [5]): 80%

CO[C@@H]1[C@H](OC(=O)/C=C/C=C/C=C/C=C/C(=O)O)CC[C@]2(CO2)[C@H]1[C@@]1(C)O[C@@H]1CC=C(C)C [FUMAGILLIN]
IC50 [1]: 30 nM
IC50 [6]: Not Active

C=C(C)C[C@H](OC)[C@H](O)C(=O)N[C@@H](OC)C1C[C@@H](O)C(C)(C)[C@@H](C[C@H](O)[C@@H](C)[C@@H]2Cc3c(C)c(O)cc(O)c3C(=O)O2)O1 (some centres not stated) [IRCINIASTATIN]
GI50 (MCF7): 5.2 nM
T/C (HCT-116 [7]): 86%
MTD [8]: 0.125 mg/kg
Activity (HCT-116 [9]): 90%
IC50 (PC-3): 1 nM
CC50 (MDA-MB-435): < 2.5 nM
Activity (HCT-116 [10]): 90%
T/C (HCT-116 [11]): 75%
Activity (Mus musculus [12]): Toxic
Activity (HCT-116 [13]): 90%

C=CC/C=C\Cc1csc(C(C)(C)[C@H](O)C/C=C\C(=C)CCNC(=O)OC)n1 [MYCOTHIAZOLE]
IC50 (HCT-116 [14]): 1.5 ng/mL (≈ 3.71 nM)
MTD [8]: 3 mg/kg
Activity (HCT-116 [15]): >10 µg/mL
Activity (HCT-116 [16]): >10 µg/mL

CO[C@@H]1[C@H](OC(=O)NC(=O)CCl)CC[C@]2(CO2)[C@H]1[C@@]1(C)O[C@@H]1CC=C(C)C [O-CHLOROACETYLCARBAMOYLFUMAGILLOL]
IC50 [6]: Not Active

CO[C@@H]1C(=O)CC[C@]2(CO2)[C@@]1(O)[C@@]1(C)O[C@@H]1CC=C(C)C [OVALICIN]
IC50 [6]: Not Active

— ChEMBL document CHEMBL1152347, “A selective account of effective paradigms and significant outcomes in the discovery of inspirational marine natural products” (J Nat Prod, 2009)
